pKi: −log10 of the molar value. The source made the active and inactive calls. No cut-off for these calls is given here.

Results on nine molecules are retold here after ChEMBL document CHEMBL1151703, “Irreversible inhibition of dihydrodipicolinate synthase by 4-oxo-heptenedioic acid analogues” (Bioorg Med Chem, 2008).

Experiment [1] deals with T1, 4-hydroxy-tetrahydrodipicolinate synthase (Escherichia coli K-12, UniProt P0A6L2).
T1 sequence (P0A6L2 whole entry): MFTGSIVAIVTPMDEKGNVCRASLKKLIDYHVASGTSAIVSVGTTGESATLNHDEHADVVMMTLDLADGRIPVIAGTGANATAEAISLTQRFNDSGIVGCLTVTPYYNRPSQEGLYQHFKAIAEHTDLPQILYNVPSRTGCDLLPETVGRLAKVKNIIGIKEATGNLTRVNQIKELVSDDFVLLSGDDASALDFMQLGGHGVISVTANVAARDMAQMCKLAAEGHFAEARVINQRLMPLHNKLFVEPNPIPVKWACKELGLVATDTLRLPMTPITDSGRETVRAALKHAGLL
The experiment in a line: Inhibition of Escherichia coli DHDPS.

Experiment [2] deals with T1, 4-hydroxy-tetrahydrodipicolinate synthase. The experiment in a line: (§1) Inhibition of Escherichia coli recombinant DHDPS overexpressed with DHDPR assessed as residual activity by modified coupled assay. The conditions noted are these: read-out: Ki(app). A digest of the protocol: (§2)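 Recombinant E. coli DHDPS, purified, pre-incubated with inhibitor for various times before activity measurement in a coupled assay with E. coli DHDPR (modified coupled assay) at 30 °C; inhibitor range 0.1–250 mM across compounds. Each decay curve was fitted to give kobs; kobs versus [I] was fitted to give kinact and Ki(app); the second-order rate constant is kinact/Ki(app).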

The target of experiment [3] is T2, 4-hydroxy-tetrahydrodipicolinate synthase (Escherichia coli K-12) (UniProt P0A6L2).
T2 sequence (whole entry): T1 sequence (P0A6L2 whole entry)
Nature of the experiment: Inhibition of Escherichia coli recombinant DHDPS overexpressed with DHDPR assessed as residual activity at 2 mM within 6 min by modified coupled assay. A digest of the protocol:
as §2

In experiment [4] the target is T2, 4-hydroxy-tetrahydrodipicolinate synthase (Escherichia coli K-12). The experiment in a line: Inactivation of Escherichia coli recombinant DHDPS. A digest of the protocol: as §2
For experiment [5] the target is unchanged. The experiment in a line: Ratio of Kinact to Ki(app) for Escherichia coli recombinant DHDPS. A digest of the protocol:
as §2

Experiment [6] shares this target. The experiment is described as §1. Conditions: TDE = time-dependent effect. A digest of the protocol: as §2
The nature of experiment [7]: Inhibition of succinyl co-transferase. The conditions noted are these: read-out: Ki(app).
In experiment [8] the target is T3, 4-hydroxy-tetrahydrodipicolinate synthase (Bacillus subtilis (strain 168), UniProt Q04796).
T3 sequence (Q04796 whole entry): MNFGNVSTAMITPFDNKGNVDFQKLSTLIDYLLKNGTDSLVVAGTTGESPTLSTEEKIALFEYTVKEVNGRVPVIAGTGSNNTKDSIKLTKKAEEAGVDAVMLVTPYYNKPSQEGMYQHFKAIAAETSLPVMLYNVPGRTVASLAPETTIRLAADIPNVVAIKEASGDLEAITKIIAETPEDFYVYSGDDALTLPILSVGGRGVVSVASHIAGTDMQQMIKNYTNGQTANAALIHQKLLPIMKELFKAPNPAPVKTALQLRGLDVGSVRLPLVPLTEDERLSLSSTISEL
Nature of the experiment: Inhibition of Bacillus subtilis DHDPS.

In the case of `O=C(O)C(=O)CF`, in experiment [1], the pKi was 3.66.

In the case of `CCOC(=O)/C=C/C(=O)/C=C/C(=O)OCC`, the pKi in experiment [2] was 2.31. Besides, the result in experiment [3] was Active. For the same molecule, the Kinact in experiment [4] is 29 ×10⁻³ /s. Also, the Ratio in experiment [5] was determined as 5.9 M⁻¹ s⁻¹.

`CCCC(=O)C(=O)O`: the pKi in experiment [1] is 3.15.

As for `CCC(=O)C(=O)O`, the pKi in experiment [1] is 3.08.

`CCOC(=O)/C=C/C(=O)CCC(=O)OCC`: the Activity entry in experiment [6] was “tde”. Besides, the pKi in experiment [2] was 1.96. In experiment [4], the Kinact was determined as 1.2 ×10⁻³ /s. Moreover, the Ratio in experiment [5] came to 0.11 M⁻¹ s⁻¹.

In the case of `O=C(O)/C=C/C(=O)/C=C/C(=O)O`, the Activity entry in experiment [6] was “tde”. For the same molecule, the figures for the pKi in experiment [2] and in experiment [7] were 2.79 and 3.28, respectively. Moreover, the Kinact in experiment [4] stood at 1.9 ×10⁻³ /s. The Ratio in experiment [5] was determined as 1.2 M⁻¹ s⁻¹.

For `O=C(O)C(=O)CCCC(=O)C(=O)O`, the pKi in experiment [8] was 3.80.

In experiment [1], `O=CC(=O)O` [GLYOXYLATE] showed a pKi of 4.80.

Turning to `O=C(O)/C=C/C(=O)CCC(=O)O`, in experiment [6], the Activity result was “tde”. Besides, the pKi in experiment [2] was 1.49. Besides, the Kinact in experiment [4] was 4.1 ×10⁻³ /s. The Ratio in experiment [5] turned out to be 0.12 M⁻¹ s⁻¹.
